Experimental data of several laboratories.
Lines come from different studies, so protocols differ.
FLT3: Receptor-type tyrosine-protein kinase FLT3 (FLT3, Homo sapiens, UniProt P36888)
FLT3 N841I: Receptor-type tyrosine-protein kinase FLT3 (FLT3, Homo sapiens, UniProt P36888, N841I)
FLT3 D835Y: Receptor-type tyrosine-protein kinase FLT3 (FLT3, Homo sapiens, UniProt P36888, D835Y)
FLT3 K663Q: Receptor-type tyrosine-protein kinase FLT3 (FLT3, Homo sapiens, UniProt P36888, K663Q)

The remaining binding of CN(C)C(=O)c1cc2cnc(Nc3ccc(-c4ccc5c(=O)cc(N6CCOCC6)oc5c4)cc3)nc2n1C1CCCC1 is reported as 3.9% (FLT3; binding, competition with immobilised ligand; 1 µM).
COc1ccc2oc(-c3ccc4nc(N)oc4c3)c/c(=N\c3ccccc3NC(=O)CCN)c2c1 has a remaining binding of 108% (FLT3; binding; 1 µM).
For N#Cc1ccc(NC(=O)Nc2ccccc2)cc1, the remaining binding was 100% (FLT3; cell-free assay, competition with immobilised ligand; 25 µM).
Cc1ccc(NC(=O)c2ccnc(C(F)(F)F)c2)cc1-c1cc(OCCO)nc(N2CCOCC2)c1 gave a remaining binding of 82% (FLT3 N841I; binding; 1 µM).
With C[C@]1(O)CCCN(c2nc(Nc3ccc(S(=O)(=O)N[C@H]4CC[C@H](CN5CCN(c6ccc(C7CCC(=O)NC7=O)cc6F)CC5)CC4)cc3Cl)ncc2C(F)(F)F)C1 (stereo partly shown) the remaining binding was 68% (FLT3 N841I; binding, competition with immobilised ligand; 1 µM).
C#Cc1cc(-c2cc(Nc3nc(N[C@@H](C)c4ccc(F)cn4)ncc3Cl)n[nH]2)ccc1C=O gave an inhibition of 98.5% (FLT3 D835Y; enzyme activity, inhibitor; 0.2 µM).
For Cc1n[nH]c2ccc3nc(-c4ccc(C(=O)NCCN(C)C)cc4F)c4c(c3c12)CCCC4, the remaining activity was 22% (FLT3; enzyme activity, inhibitor, radiometric; 0.5 µM).
With O=C1C=C(Nc2ccc(OCc3cn(Cc4ccccc4)nn3)cc2)C(=O)c2ccccc21 the inhibition was 46% (FLT3; enzyme activity, inhibitor, radiometric; 10 µM).
C[C@H]1CC[C@H](n2c3cnccc3c3cnc(Nc4ccc5c(n4)CCN(C(=O)CO)C5)nc32)CC1 has a remaining signal of 1% (FLT3 D835Y; cell-free assay; 1 µM).
The remaining binding of Cc1cc(S(=O)(=O)N[C@H]2CC[C@H](CN3CCN(c4ccc(C5CCC(=O)NC5=O)cc4F)CC3)CC2)ccc1Nc1ncc(C(F)(F)F)c(N2CCC[C@](C)(O)C2)n1 (stereo partly shown) is reported as 47% (FLT3 N841I; binding, competition with immobilised ligand; 1 µM).
With CN1CCN(C(=O)c2ccc(NC(=O)Nc3ccc(N(C)c4ccnc(Nc5ccc(CS(C)(=O)=O)cc5)n4)cc3)cc2)CC1 the remaining binding was 0% (FLT3 K663Q; binding; 1 µM).
With CC#CC(=O)N1CCC[C@H]1c1nc(-c2ccc(C(=O)Nc3ccccn3)cc2)c2c(N)nccn12 the inhibition was 1% (Receptor-type tyrosine-protein kinase FLT3 (FLT3, Homo sapiens, UniProt P36888, D835V); enzyme activity, inhibitor; 1 µM).
CCCCC(=O)Nc1ccc(-c2ccc3ncn(CCC)c(=O)c3c2)cn1 has a remaining binding of 96% (FLT3 D835Y; binding, competition with immobilised ligand; 0.5 µM).
With COc1ccc2[nH]c3c4[nH]c5ccc(OC)cc5c4c4c(c3c2c1)C(=O)NC4=O the remaining binding was 16% (FLT3 D835Y; binding; 1 µM).
For C=CC(=O)N1CCC([C@@H]2CCNc3c(C(N)=O)c(-c4ccc(Oc5ccccc5)cc4)nn32)CC1, the inhibition was 5% (Receptor-type tyrosine-protein kinase FLT3 (FLT3, Homo sapiens, UniProt P36888, ITD); enzyme activity, inhibitor; 1 µM).
The remaining binding of C1=C/COCc2cc(ccc2OCCN2CCCC2)Nc2nccc(n2)-c2cccc(c2)COC/1 is reported as 11% (FLT3 K663Q; binding; 0.1 µM).
